Reference: ChEMBL document CHEMBL3763137, “Design and synthesis of novel 4'-demethyl-4-deoxypodophyllotoxin derivatives as potential anticancer agents” (Bioorg Med Chem Lett, 2016)
Active and inactive are the calls of the source. The rule behind the calls is not given here.

Key:
[1] = test system: HepG2; test: Antiproliferative activity against human HepG2 cells after 48 hrs by MTT assay; assay type: functional, cell-based; details: HepG2, 48 h
Method in brief: (§1)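 Human cancer cells (HCT-116, HepG2 or MGC-803) incubated with compound for 48 h. Viability read by MTT assay. IC50 taken from dose-response curves. Mean ± SD of three separate assays.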

[2] = Antiproliferative activity against human HCT116 cells after 48 hrs by MTT assay; assay type: functional, cell-based; details: HCT-116, 48 h; method in brief: as §1
[3] = Antiproliferative activity against human MGC803 cells after 48 hrs by MTT assay; assay type: functional, cell-based; details: MGC-803, 48 h; method in brief: as §1
[4] = Downregulation of cyclin B expression in human MGC803 cells after 24 hrs by Western blot analysis; assay type: functional, cell-based; details: MGC-803
Method in brief: (§2)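 MGC-803 cells were incubated for 24 h at 0, 10, 20 or 40 µM. Levels of cyclin A, cyclin B, CDK1, cdc25c and p21 were detected by Western blot with specific antibodies, with P compared to 0 µM.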

[5] = test system: HepG2; test: Antitumor activity against human HepG2 cells xenografted in ICR mouse assessed as tumor growth inhibition at 1 mg/kg, iv administered every 2 days measured after 14 days relative to control; assay type: functional; details: read-out: TGI
Method in brief: (§3)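 HepG2 xenografts established in ICR mice, then randomized into four groups (n = 10 each). Compound given intravenously every two days; control group received vehicle at 0.4 mL/mouse. Tumors weighed after two weeks (day 14); inhibitory ratio calculated versus vehicle control. Body weights recorded on days 1 and 14.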

[6] = Cell cycle arrest in human MGC803 cells assessed as decrease in cell level at G1 phase after 24 hrs by propidium iodide staining based flow cytometric analysis; assay type: functional; details: MGC-803
Method in brief: (§4)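 MGC-803 cells were exposed for 24 h to 0 (untreated), 10, 20 or 40 µM. The percentage of cells in each cell-cycle phase was measured by flow cytometry. Values are mean ± SD of three independent experiments, with P compared to control.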

[7] = Cell cycle arrest in human MGC803 cells assessed as accumulation at G0/G1 phase at 20 uM after 24 hrs by propidium iodide staining based flow cytometric analysis (reference value: 77.59 %); assay type: functional; details: MGC-803; method in brief: as §4
[8] = Downregulation of CDK2 expression in human MGC803 cells at 10 to 40 uM after 24 hrs by Western blot analysis; assay type: functional, cell-based; details: MGC-803
[9] = test system: HepG2; test: Antitumor activity against human HepG2 cells xenografted in ICR mouse assessed as tumor growth inhibition at 2 mg/kg, iv administered every 2 days measured after 14 days relative to control; assay type: functional; details: read-out: TGI; method in brief: as §3
[10] = Downregulation of cdc25c expression in human MGC803 cells at 10 to 40 uM after 24 hrs by Western blot analysis; assay type: functional, cell-based; details: MGC-803; method in brief: as §2
[11] = test system: Mus musculus; test: Toxicity in ICR mouse xenografted with HepG2 cells assessed as body weight at 4 mg/kg, iv administered every 2 days measured on day 14 (reference value: 30.10 +/- 2.39 g); assay type: organism-based; details: in vivo, 48 h
[12] = Downregulation of CDK1 expression in human MGC803 cells after 24 hrs by Western blot analysis; assay type: functional, cell-based; details: MGC-803; method in brief: as §2
[13] = test system: Mus musculus; test: Toxicity in ICR mouse xenografted with HepG2 cells assessed as body weight at 2 mg/kg, iv administered every 2 days measured on day 14 (reference value: 30.10 +/- 2.39 g); assay type: organism-based; details: in vivo, 48 h
[14] = Downregulation of cyclin A expression in human MGC803 cells after 24 hrs by Western blot analysis; assay type: functional, cell-based; details: MGC-803; method in brief: as §2
[15] = test system: HepG2; test: Antitumor activity against human HepG2 cells xenografted in iv dosed ICR mouse assessed as tumor retardation effect administered every 2 days measured after 14 days; assay type: functional, organism-based
[16] = Cell cycle arrest in human MGC803 cells assessed as accumulation at G0/G1 phase at 40 uM after 24 hrs by propidium iodide staining based flow cytometric analysis (reference value: 77.59 %); assay type: functional; details: MGC-803; method in brief: as §4
[17] = Cell cycle arrest in human MGC803 cells assessed as accumulation at G2/M phase at 20 uM after 24 hrs by propidium iodide staining based flow cytometric analysis (reference value: 1.89 %); assay type: functional; details: MGC-803; method in brief: as §4
[18] = Cell cycle arrest in human MGC803 cells assessed as accumulation at G2/M phase at 40 uM after 24 hrs by propidium iodide staining based flow cytometric analysis (reference value: 1.89 %); assay type: functional; details: MGC-803; method in brief: as §4
[19] = test system: HepG2; test: Antitumor activity against human HepG2 cells xenografted in ICR mouse assessed as tumor growth inhibition at 4 mg/kg, iv administered every 2 days measured after 14 days relative to control; assay type: functional; details: read-out: TGI; method in brief: as §3
[20] = test system: Mus musculus; test: Toxicity in ICR mouse xenografted with human HepG2 cells assessed as body weight at 4 mg/kg, iv administered every 2 days measured on day 1 (reference value: 21 +/- 0.89 g); assay type: organism-based; details: in vivo, 48 h
[21] = test system: Mus musculus; test: Toxicity in ICR mouse xenografted with HepG2 cells assessed as body weight at 1 mg/kg, iv administered every 2 days measured on day 14 (reference value: 30.10 +/- 2.39 g); assay type: organism-based; details: in vivo, 48 h
[22] = Cell cycle arrest in human MGC803 cells assessed as accumulation at G0/G1 phase at 10 uM after 24 hrs by propidium iodide staining based flow cytometric analysis (reference value: 77.59 %); assay type: functional; details: MGC-803; method in brief: as §4
[23] = Cell cycle arrest in human MGC803 cells assessed as accumulation at G2/M phase at 10 uM after 24 hrs by propidium iodide staining based flow cytometric analysis (reference value: 1.89 %); assay type: functional; details: MGC-803; method in brief: as §4
[24] = Cell cycle arrest in human MGC803 cells assessed as accumulation at G2/M phase after 24 hrs by propidium iodide staining based flow cytometric analysis; assay type: functional; details: MGC-803; method in brief: as §4
[25] = Cell cycle arrest in human MGC803 cells assessed as accumulation at S phase at 40 uM after 24 hrs by propidium iodide staining based flow cytometric analysis (reference value: 20.52 %); assay type: functional; details: MGC-803; method in brief: as §4
[26] = Upregulation of p21 expression in human MGC803 cells at 10 to 40 uM after 24 hrs by Western blot analysis; assay type: functional, cell-based; details: MGC-803; method in brief: as §2
[27] = Cell cycle arrest in human MGC803 cells assessed as accumulation at S phase at 10 uM after 24 hrs by propidium iodide staining based flow cytometric analysis (reference value: 20.52 %); assay type: functional; details: MGC-803; method in brief: as §4
[28] = Cell cycle arrest in human MGC803 cells assessed as accumulation at S phase at 20 uM after 24 hrs by propidium iodide staining based flow cytometric analysis (reference value: 20.52 %); assay type: functional; details: MGC-803; method in brief: as §4
[29] = test system: Mus musculus; test: Toxicity in ICR mouse xenografted with human HepG2 cells assessed as body weight at 2 mg/kg, iv administered every 2 days measured on day 1 (reference value: 21 +/- 0.89 g); assay type: organism-based; details: in vivo, 48 h
[30] = test system: Mus musculus; test: Toxicity in ICR mouse xenografted with human HepG2 cells assessed as body weight at 1 mg/kg, iv administered every 2 days measured on day 1 (reference value: 21 +/- 0.89 g); assay type: organism-based; details: in vivo, 48 h

COc1cc([C@@H]2c3cc4c(cc3C[C@H]3COC(=O)[C@@H]32)OCO4)cc(OC)c1OCC(=O)Nc1ccccc1C
IC50 [1]: 7.8 µM
IC50 [2]: > 10 µM
IC50 [3]: 4.05 µM

COc1cc([C@@H]2c3cc4c(cc3C[C@H]3COC(=O)[C@@H]32)OCO4)cc(OC)c1OCC(=O)Nc1ccccc1Cl
IC50 [1]: > 10 µM
IC50 [2]: > 10 µM
IC50 [3]: > 10 µM

COc1ccc(NC(=O)COc2c(OC)cc([C@@H]3c4cc5c(cc4C[C@H]4COC(=O)[C@@H]43)OCO5)cc2OC)cc1
IC50 [1]: > 10 µM
IC50 [2]: > 10 µM
IC50 [3]: > 10 µM

COc1cc([C@@H]2c3cc4c(cc3C[C@H]3COC(=O)[C@@H]32)OCO4)cc(OC)c1OCC(=O)Nc1ccccc1[N+](=O)[O-]
IC50 [1]: > 10 µM
IC50 [2]: > 10 µM
IC50 [3]: > 10 µM

COc1cc([C@@H]2c3cc4c(cc3C[C@H]3COC(=O)[C@@H]32)OCO4)cc(OC)c1OCC(=O)Nc1ccccc1F
Activity [4]: Dose-dependent effect
inhibition in vivo at 1 mg/kg [5]: 6.09%
Activity [6]: Dose-dependent effect
Activity [7]: 7.22%
Activity [8]: inactive
inhibition in vivo at 2 mg/kg [9]: 26.6%
Activity [10]: Active
Activity [11]: 27.2 g
Activity [12]: Dose-dependent effect
Activity [13]: 28.36 g
Activity [14]: Dose-dependent effect
IC50 [1]: 1.08 µM
Activity [15]: Dose-dependent effect
Activity [16]: 1.8%
Activity [17]: 72.3%
Activity [18]: 75.5%
inhibition in vivo at 4 mg/kg [19]: 45.6%
Activity [20]: 21.3 g
Activity [21]: 29.09 g
Activity [22]: 41.9%
Activity [23]: 7.29%
IC50 [2]: 2.2 µM
Activity [24]: Dose-dependent effect
Activity [25]: 22.7%
Activity [26]: Active
Activity [27]: 50.8%
IC50 [3]: 0.22 µM
Activity [28]: 20.5%
Activity [29]: 20.91 g
Activity [30]: 20.82 g

COc1cc([C@@H]2c3cc4c(cc3C[C@H]3COC(=O)[C@@H]32)OCO4)cc(OC)c1OCC(=O)Nc1cccc(Cl)c1
IC50 [1]: 2.97 µM
IC50 [2]: 2.68 µM
IC50 [3]: 1.24 µM

COc1cc([C@@H]2c3cc4c(cc3C[C@H]3COC(=O)[C@@H]32)OCO4)cc(OC)c1OCC(=O)Nc1cccc([N+](=O)[O-])c1
IC50 [1]: > 10 µM
IC50 [2]: 3.2 µM
IC50 [3]: 2.82 µM

COc1cc([C@@H]2c3cc4c(cc3C[C@H]3COC(=O)[C@@H]32)OCO4)cc(OC)c1OCC(=O)Nc1ccccc1
IC50 [1]: > 10 µM
IC50 [2]: > 10 µM
IC50 [3]: 2.54 µM

COc1cc([C@@H]2c3cc4c(cc3C[C@H]3COC(=O)[C@@H]32)OCO4)cc(OC)c1OCC(=O)Nc1cccc(F)c1
IC50 [1]: > 10 µM
IC50 [2]: > 10 µM
IC50 [3]: > 10 µM

COc1cc([C@@H]2c3cc4c(cc3[C@@H](O[C@@H]3O[C@@H]5CO[C@@H](C)O[C@H]5[C@H](O)[C@H]3O)[C@H]3COC(=O)[C@H]23)OCO4)cc(OC)c1O [ETOPOSIDE]
IC50 [1]: 5.62 µM
IC50 [2]: 1.7 µM
IC50 [3]: > 10 µM

COc1cc([C@@H]2c3cc4c(cc3C[C@H]3COC(=O)[C@@H]32)OCO4)cc(OC)c1OCC(=O)Nc1c(C)cccc1Cl
IC50 [1]: > 10 µM
IC50 [2]: > 10 µM
IC50 [3]: 6.16 µM
